This is a sample that favours compounds with a hit; in the whole collection about 3.6% have one here.
HSF1 inh: HSF1 inhibition. AID 2098. activity change, negative = inhibition, % at 7.5 µM (by protocol). actives 0.77% (n = 300,000). NIH3T3-HGL HSE-luciferase, MG132-induced, luminescence 8 h; stronger effect = lower value;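 active means more than half of replicate wells show activity change below -50%, luminescence cut by over half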;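 further: luciferase reports HSF-1 transcriptional activity via heat shock element; 0% = median of DMSO wells and -100% = zero luminescence signal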
STAT3 activator: STAT3 signaling activation; actives 0.91% (n = 190,000); U3A cells, IL-6 STAT3-luciferase reporter, luminescence; 100% = signal with IL-6 EC80 alone; activation (% of control), % at 5.6 µM;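 active means activation above the screen-wide mean of compound activation plus 3 SD, cut at about 130% in these data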;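 further: 0% = background luminescence of wells with medium and substrate only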
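system = STAT3-luciferase reporter U3A cells | reagent = IL-6 stimulus at 33 ng/mL final | timing = 1 h compound pre-exposure, 6 h IL-6 stimulation, 37 °C | measured by = luminescence | evaluation = % activation versus median of IL-6-stimulated wells | control set = IL-6-only wells as 100% reference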
Hsp70 activator: transcriptional activators of Hsp70; HeLa Hsp70 promoter luciferase reporter, luminescence; scaled: vehicle 0, proteasome-inhibitor control 100%; activation, % at 10 µM; actives 0.04% (n = 200,000);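 active means activation above the mean across all tested compounds plus 3 SD, cutoff set per campaign, cut at about 5.5% in these data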;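 further: 100% = MG132 at 30 µM as the positive control and 0% = DMSO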
PolyA inh: blocks polyadenylation in yeast reporter cells | S. cerevisiae SKY197-pL101 polyadenylation reporter, beta-gal luminescence; efflux-impaired pdr1/pdr3 knockout yeast; score 100 = 6 SD above DMSO | AID 1875 | activity score, % at 12 µM | actives 0.02% (n = 300,000);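 active means lowest replicate activity score at least 50, where 100 means six control SD above control mean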;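 further: yeast exposed to compound for 9 h at 30 °C; higher score means more reporter readthrough which indicates perturbed polyadenylation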
AHR activator: human AHR activation. AHR-responsive luciferase reporter cells, luminescence. actives 2.5% (n = 320,000). activation, % at 5 µM. AID 2796. P35869; in the data active means activation above about 47%;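 further: 0% = vehicle wells and 100% = reference agonist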
PERK inhibitor: blocks human PERK kinase | Q9NZJ5 | CHO PERK-DD fusion, SEAP luminescence translation reporter | inhibition, % at 5.6 µM | actives 0.17% (n = 220,000) | AID 1416;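 active means inhibition above the mean inhibition of all tested compounds plus 3 SD, set separately per screening campaign, cut at about 2.9% in these data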;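 further: PERK kinase domain activated by AP20187 dimerizer at 100 nM; 0% = DMSO with dimerizer and 100% = rapamycin at 8.4 µM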
Target sequence (Q9NZJ5 whole entry, looked up, the tested form may be a part): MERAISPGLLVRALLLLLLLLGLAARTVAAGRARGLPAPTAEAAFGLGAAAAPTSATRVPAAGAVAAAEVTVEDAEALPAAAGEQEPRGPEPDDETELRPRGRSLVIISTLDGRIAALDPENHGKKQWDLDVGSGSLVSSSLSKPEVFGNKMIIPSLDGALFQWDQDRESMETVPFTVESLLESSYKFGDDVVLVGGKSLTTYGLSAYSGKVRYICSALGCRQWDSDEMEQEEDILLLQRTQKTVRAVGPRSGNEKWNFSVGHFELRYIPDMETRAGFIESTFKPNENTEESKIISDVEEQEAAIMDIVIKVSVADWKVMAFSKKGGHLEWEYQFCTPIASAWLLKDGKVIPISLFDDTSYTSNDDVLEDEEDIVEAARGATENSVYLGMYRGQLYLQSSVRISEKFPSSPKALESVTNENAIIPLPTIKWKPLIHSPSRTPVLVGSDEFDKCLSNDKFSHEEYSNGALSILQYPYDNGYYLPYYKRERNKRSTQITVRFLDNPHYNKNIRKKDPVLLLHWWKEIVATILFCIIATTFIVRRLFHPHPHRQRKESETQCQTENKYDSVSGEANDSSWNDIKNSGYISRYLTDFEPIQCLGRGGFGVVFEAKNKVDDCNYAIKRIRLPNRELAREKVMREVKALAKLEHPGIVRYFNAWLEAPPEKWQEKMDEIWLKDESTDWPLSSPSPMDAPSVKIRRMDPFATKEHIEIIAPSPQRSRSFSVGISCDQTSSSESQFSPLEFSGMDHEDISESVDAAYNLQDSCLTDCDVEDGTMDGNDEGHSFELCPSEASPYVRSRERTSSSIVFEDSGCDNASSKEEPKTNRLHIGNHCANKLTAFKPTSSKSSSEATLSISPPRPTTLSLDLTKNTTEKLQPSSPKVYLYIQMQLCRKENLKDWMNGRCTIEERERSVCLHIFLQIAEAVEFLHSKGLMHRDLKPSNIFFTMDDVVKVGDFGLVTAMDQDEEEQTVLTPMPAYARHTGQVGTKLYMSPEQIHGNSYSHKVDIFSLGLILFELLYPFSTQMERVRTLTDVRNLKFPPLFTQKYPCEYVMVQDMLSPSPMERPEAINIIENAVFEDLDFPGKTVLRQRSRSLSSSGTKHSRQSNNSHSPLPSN
* = called active by the depositor; ? = inconclusive; . = no result given.

SMILES | HSF1 inh | STAT3 activator | Hsp70 activator | PolyA inh | AHR activator | PERK inhibitor
Cn1cc(C=O)c2ccccc21 | 0 | 127 | 0 | 1 | 12 | -1
Nc1nc(-c2ccc(Cl)cc2Cl)cn1N | -1 | 131 | 0 | -3 | 65* | 3.1*
CCNc1nc(Nc2ccc(C)c(Cl)c2)c2cnn(C)c2n1 | -14 | . | . | 2 | 54* | .
Cc1cc(N2CCCCCC2)nc2ccc(F)cc12 | -16 | 90 | 0 | 0 | 58* | 0
CCN1CCN(C(=O)CCCn2c(C)c3cnn(-c4ccccc4)c(=O)c3c2C)CC1 | -6 | 95 | 0 | 0 | 4 | 1
COc1cc(OC)c(NC(=O)CN(C)S(=O)(=O)c2ccc3[nH]c(=O)oc3c2)cc1Cl | -44 | . | . | 4 | 2 | .
CC(=O)NS(=O)(=O)c1cccnc1Nc1cccc(Cl)c1 | -7 | 109 | 0 | 8 | 5 | 1
Cc1ccc(-c2[nH]c3ccccc3c2SCCNC(=O)c2cc3ccccc3oc2=O)cc1 | -2 | 108 | 0 | -6 | 9 | 1
O=C(CN1C2=NCCCN2c2ccccc21)c1ccc(Cl)cc1Cl | 23 | 109 | 0 | -4 | 59* | 0
COc1ccc(N2CC(C(=O)Nc3cc(C)on3)CC2=O)cc1 (stereo unspecified) | 11 | 99 | 0 | -15 | 0 | -2
COc1ccccc1C(=O)N/C(=C\c1cn(C)c2ccccc12)C(=O)N1CCCC1 | -1 | . | . | -9 | 39 | .
Cn1c(=O)c2c(nc(Oc3cccc(Br)c3)n2C)n(C)c1=O | -1 | . | . | ? | 48* | .
CCOC(=O)C1CCN(C(=O)C2CCN(C(=O)c3ccc([N+](=O)[O-])cc3)CC2)CC1 | -2 | . | . | -1 | -1 | .
CCOC1(c2ccccc2)CC1C(=O)N/N=C/c1cccc([N+](=O)[O-])c1 (stereo unspecified) | 1 | . | . | -4 | 6 | -1
S=C1NC2=C(CCCC2=C2SCCCS2)C(c2ccccc2)N1 (stereo unspecified) | -9 | 106 | 0 | -3 | -2 | 0
Cc1c(-c2nc(-c3ccc(C(F)(F)F)cc3)no2)n(C)oc1=O | 17 | . | . | -4 | 101* | 0
COc1cccc(C(=O)NC(=S)Nc2ccccc2N2CCCCC2)c1 | 4 | . | . | -5 | 73* | .
C=CCNc1nc2ccccc2nc1NS(=O)(=O)c1ccc(Br)cc1 | -1 | . | . | -18 | -1 | .
Cc1ccc(Cn2c(Sc3ncccn3)nc3c2c(=O)[nH]c(=O)n3C)cc1 | -65* | 101 | 0 | 12 | 0 | 0
COc1ccc(-c2nc(NC3=NCCCCC3)sc2C)cc1 | 0 | 107 | 0 | 2 | 73* | 1
CCOC(=O)N1CCN(C(=O)c2ccc(CS(=O)(=O)c3c(Cl)cccc3Cl)o2)CC1 | -77* | 102 | 0 | -12 | 1 | 0
O=C(Nc1cccc(NC(=O)c2nccc3ccccc23)c1)c1ccco1 | . | . | . | . | 102* | .
O=C(Nc1ccc2c(c1)OCO2)c1ccc[n+]([O-])c1 | 4 | 102 | 0 | -2 | 48* | 2
CCOC(=O)C1CCCN(c2cc(=O)n(-c3ccccc3Cl)c(=O)[nH]2)C1 (stereo unspecified) | -5 | 106 | 0 | 19 | 3 | 3.3*
COc1cc2ccccc2cc1C(=O)Nc1nccs1 | -8 | . | . | -14 | 57* | .
SMILES | HSF1 inh | STAT3 activator | Hsp70 activator | PolyA inh | AHR activator | PERK inhibitor
O=[N+]([O-])c1ccccc1/C=C/C=N/n1c(-c2ccc(Cl)cc2)n[nH]c1=S | -1 | 102 | 0 | 9 | 60* | 0
O=C1CN(C(=O)CN2CCOCC2)C(c2ccccc2)c2cc(Br)ccc2N1 (stereo unspecified) | 3 | 108 | 0 | 4 | 57* | 2
O=C(Nc1ccc(Br)cc1)c1cccn1-c1ncc(C(F)(F)F)cc1Cl | 4 | 104 | 0 | -23 | 62* | 0
COc1ccc(NC(=S)N(CCc2c(C)[nH]c3ccc(C)cc23)Cc2cccs2)cc1 | 22 | 103 | 0 | -5 | 64* | -1
CCOC(=O)Cn1c(COc2ccccc2OC)[n+](C)c2ccccc21 | -84* | . | . | 2 | -1 | .
Cc1ccc(CC(=O)Nc2ccc(C(=O)N3CCOCC3)cc2)cc1 | 0 | . | . | 12 | -1 | .
